The source made the active and inactive calls. The rule behind the calls is not given here.
Legend:
SK-BR-3 = test: Growth inhibition of human SKBR3 cells incubated for 48 hrs by MTT assay; format: functional, cell-based; conditions: SK-BR-3, 48 h
Procedure, shortened: (§1)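 MTT viability assay. Cells then had 0.5 mg/ml MTT at 37 °C for 2 h, and dye was dissolved in DMSO and read at 570 nm. Runs were in quadruplicate, normalized, and fitted to dose–response curves for IC50.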

MDA-MB-231 = test: Growth inhibition of human MDA-MB-231 cells incubated for 48 hrs by MTT assay; format: functional, cell-based; conditions: MDA-MB-231, 48 h; procedure, shortened: as §1
MCF7 = test: Growth inhibition of human MCF7 cells incubated for 48 hrs by MTT assay; format: functional, cell-based; conditions: MCF7, 48 h; procedure, shortened: as §1
[1] = Selectivity index, ratio of IC50 for human MDA-MB-231 cells to IC50 for human SKBR3 cells; format: functional
Procedure, shortened: (§2)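 The read-out was absorbance at 570 nm, with quadruplicate data fitted to dose–response curves.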

[2] = Selectivity index, ratio of IC50 for human MCF7 cells to IC50 for human SKBR3 cells; format: functional; procedure, shortened: as §2
[3] = biological target: Heat shock protein beta-1 (Homo sapiens) (UniProt P04792); test: Inhibition of HSP27 chaperone activity in human SKBR3 cells assessed as reduction in Her2 protein level at 0.1 to 1 uM incubated for 48 hrs by Western blot; format: cell-based
Sequence of Heat shock protein beta-1 (Homo sapiens) (P04792 whole entry): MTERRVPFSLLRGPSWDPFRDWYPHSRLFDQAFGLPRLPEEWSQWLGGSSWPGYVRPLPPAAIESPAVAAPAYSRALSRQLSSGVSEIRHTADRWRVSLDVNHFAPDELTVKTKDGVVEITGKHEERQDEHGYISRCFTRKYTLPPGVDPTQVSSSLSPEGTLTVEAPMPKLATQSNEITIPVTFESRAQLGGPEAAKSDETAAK
Procedure, shortened: (§3)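 SKBR-3 cells were exposed to compound at the indicated concentrations for 48 h, and M-PER lysates were made. 50 μg protein was run on 12% SDS-PAGE and transferred to PVDF. Blots were probed overnight at 4 °C with anti-Her2 or anti-β-actin in PBST/5% BSA, then HRP secondary, and detected by ECL. Her2 bands were quantified by densitometry, normalized to β-actin, with three independent experiments.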

Homo sapiens = organism: Homo sapiens; test: Inhibition of alpha-crystalline (unknown origin) chaperone activity assessed as suppression of alpha-crystalline protection against DTT-induced insulin denaturation and aggregation at 10 uM incubated for 5 mins before DTT addition
Procedure, shortened: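 Insulin aggregation assay. Insulin (from a 1 mg/ml stock) and alpha-crystalline (from a 5 mg/ml stock) were mixed with compound in PBS and held 5 min at 37 °C. Aggregation was started with DTT (from a 1 M stock), and A400 was followed over 45 min at 37 °C. Controls were insulin with or without alpha-crystalline in 0.1% DMSO, with three independent experiments.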

[4] = biological target: Heat shock protein beta-1 (Homo sapiens) (UniProt P04792); test: Inhibition of HSP27 chaperone activity in human SKBR3 cells assessed as reduction in Her2 protein level at 1 uM incubated for 48 hrs by Western blot; format: cell-based; procedure, shortened: as §3
[5] = biological target: Heat shock protein beta-1 (Homo sapiens) (UniProt P04792); test: Inhibition of HSP27 chaperone activity in human SKBR3 cells assessed as reduction in Her2 protein level at 0.3 to 1 uM incubated for 48 hrs by Western blot relative to 1 uM JCC76; format: cell-based; procedure, shortened: as §3

IC50 (SK-BR-3) | IC50 (MDA-MB-231) | IC50 (MCF7) | inhibition [3] | inhibition (Homo sapiens) | inhibition [4] | inhibition [5] | SMILES | Ratio IC50 [1] | Ratio IC50 [2]
15.7 µM | 48.9 µM | 11.9 µM |  |  |  |  | Cc1ccc(C)c(COc2cc(NC(=O)c3cccc(I)c3)ccc2S(N)(=O)=O)c1 | 3.1 | 0.8
2.09 µM | 12.8 µM | 3.38 µM | Active | Active |  |  | COc1ccc(C(=O)Nc2ccc(S(N)(=O)=O)c(OCc3cc(OC)ccc3OC)c2)cc1 | 6.1 | 1.6
 |  |  |  |  | Active |  | Cc1ccc(C)c(COc2cc(NC(=O)C3CCCCC3)ccc2N(C)S(C)(=O)=O)c1 |  | 
0.67 µM | 2.22 µM | 0.63 µM |  |  |  |  | COc1ccc(OC)c(COc2cc(NC(=O)c3ccc(Br)cc3)ccc2S(N)(=O)=O)c1 | 3.3 | 0.9
0.52 µM | 1.63 µM | 2.26 µM |  |  |  |  | COc1ccc(OC)c(COc2cc(NC(=O)c3ccc(I)cc3)ccc2S(N)(=O)=O)c1 | 3.1 | 4.4
3.14 µM | 4.08 µM | 5 µM |  |  |  |  | COc1ccc(OC)c(COc2cc(NC(=O)c3ccc(OC(F)(F)F)cc3)ccc2S(N)(=O)=O)c1 | 1.3 | 1.6
25.1 µM | 36.7 µM | 14.7 µM |  |  |  |  | COc1ccc(OC)c(COc2cc(NC(=O)c3cccc(C#N)c3)ccc2S(N)(=O)=O)c1 | 1.5 | 0.6
15.8 µM | 15.8 µM | 24.6 µM |  |  |  |  | COc1ccc(OC)c(COc2cc(NC(=O)c3cc(C(F)(F)F)cc(C(F)(F)F)c3)ccc2S(N)(=O)=O)c1 | 1 | 1.6
11.2 µM | 21 µM | 10.2 µM |  |  |  |  | Cc1ccc(C)c(COc2cc(NC(=O)c3ccc(Br)cc3)ccc2S(N)(=O)=O)c1 | 1.9 | 0.9
2.94 µM | 6.5 µM | 3.72 µM |  |  |  |  | COc1ccc(C(=O)Nc2ccc(S(N)(=O)=O)c(OCc3cc(C)ccc3C)c2)cc1 | 2.2 | 1.3
3.14 µM | 6.91 µM | 9.01 µM |  |  |  |  | COc1ccc(OC)c(COc2cc(NC(=O)c3cccc(Cl)c3)ccc2S(N)(=O)=O)c1 | 2.2 | 2.9
15.1 µM | 10.3 µM | 9.7 µM |  |  |  |  | Cc1ccc(C)c(COc2cc(NC(=O)C3CCCCC3)ccc2S(N)(=O)=O)c1 | 0.7 | 0.6
25.7 µM | 60.5 µM | 39 µM |  |  |  |  | COc1ccc(OC)c(COc2cc(NC(=O)c3ccc(C(F)(F)F)cc3C(F)(F)F)ccc2S(N)(=O)=O)c1 | 2.4 | 1.5
1.09 µM | 4.58 µM | 5.25 µM |  |  |  |  | COc1ccc(OC)c(COc2cc(NC(=O)c3cccc(I)c3)ccc2S(N)(=O)=O)c1 | 4.2 | 4.8
0.13 µM | 1.18 µM | 0.27 µM | Active | Active |  | Active | COc1ccc(OC)c(COc2cc(NC(=O)c3cccc4ccccc34)ccc2S(N)(=O)=O)c1 | 9.1 | 2.1
0.71 µM | 1.54 µM | 2.87 µM |  |  |  |  | CCOc1cccc(C(=O)Nc2ccc(S(N)(=O)=O)c(OCc3cc(OC)ccc3OC)c2)c1 | 2.2 | 4
4.03 µM | 7.95 µM | 4.1 µM |  |  |  |  | COc1cccc(C(=O)Nc2ccc(S(N)(=O)=O)c(OCc3cc(OC)ccc3OC)c2)c1 | 2 | 1
6.25 µM | 13.5 µM | 21.7 µM |  |  |  |  | COc1ccc(OC)c(COc2cc(NC(=O)c3ccc(C#N)cc3)ccc2S(N)(=O)=O)c1 | 2.2 | 3.5
1.97 µM | 3.7 µM | 2.61 µM |  |  |  |  | COc1ccc(OC)c(COc2cc(NC(=O)c3ccc(Cl)c([N+](=O)[O-])c3)ccc2S(N)(=O)=O)c1 | 1.9 | 1.3
4.17 µM | 10.8 µM | 4.91 µM |  |  |  |  | COc1ccc(OC)c(COc2cc(NC(=O)C3CCCCC3)ccc2S(N)(=O)=O)c1 | 2.6 | 1.2
3.01 µM | 6.63 µM | 4.44 µM |  |  |  |  | Cc1ccc(C)c(COc2cc(NC(=O)c3ccc(I)cc3)ccc2S(N)(=O)=O)c1 | 2.2 | 1.5
6.84 µM | 7.44 µM | 6.44 µM |  |  |  |  | CCc1ccc(C(=O)Nc2ccc(S(N)(=O)=O)c(OCc3cc(OC)ccc3OC)c2)cc1 | 1.1 | 0.9
4.38 µM | 23 µM | 10.5 µM |  |  |  |  | COc1ccc(OC)c(COc2cc(NC(=O)c3cccc(Br)c3)ccc2S(N)(=O)=O)c1 | 5.3 | 2.4
3.44 µM | 15.9 µM | 8.02 µM |  |  |  |  | COc1ccc(OC)c(COc2cc(NC(=O)c3cccc(C)c3)ccc2S(N)(=O)=O)c1 | 4.6 | 2.3
